In brackets after ≈: the same amount, converted by molar mass.
Tests used:
Type in all cases: functional
[1] = test system: Mycobacterium tuberculosis; experiment: Antimycobacterial activity against Mycobacterium tuberculosis H37Rv ATCC 27294 incubated for 7 days by microplate Alamar Blue assay; conditions: H37Rv ATCC 27294, 168 h
Procedure, shortened: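 Fluorescence read-out. MIC is the lowest concentration that reduces fluorescence by at least 90% relative to the mean of replicate bacterium-only controls. Isoniazid and rifampicin were included as reference drugs.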

[2] = test system: Escherichia coli; experiment: Antibacterial activity against Escherichia coli ATCC 25922 after 18 to 24 hrs by two-fold serial dilution method
Procedure, shortened: (§1)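 Twofold serial dilution in agar media against Gram-positive and Gram-negative strains. Plates incubated at 35 °C for 18–24 h. MIC read as the lowest compound concentration giving complete inhibition of bacterial growth.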

[3] = test system: Escherichia coli; experiment: Antibacterial activity against extended-spectrum beta-lactamase producing Escherichia coli 14-1 after 18 to 24 hrs by two-fold serial dilution method; procedure, shortened: as §1
[4] = test system: Escherichia coli; experiment: Antibacterial activity against extended-spectrum beta-lactamase producing Escherichia coli 14-2 after 18 to 24 hrs by two-fold serial dilution method; procedure, shortened: as §1
[5] = test system: Escherichia coli; experiment: Antibacterial activity against Escherichia coli 14-1 after 18 to 24 hrs by two-fold serial dilution method; procedure, shortened: as §1
[6] = test system: Escherichia coli; experiment: Antibacterial activity against Escherichia coli 14-2 after 18 to 24 hrs by two-fold serial dilution method; procedure, shortened: as §1
[7] = test system: Klebsiella pneumoniae; experiment: Antibacterial activity against extended-spectrum beta-lactamase producing Klebsiella pneumoniae 14-17 after 18 to 24 hrs by two-fold serial dilution method; procedure, shortened: as §1
[8] = test system: Klebsiella pneumoniae; experiment: Antibacterial activity against extended-spectrum beta-lactamase producing Klebsiella pneumoniae 14-18 after 18 to 24 hrs by two-fold serial dilution method; procedure, shortened: as §1
[9] = test system: Klebsiella pneumoniae; experiment: Antibacterial activity against extended-spectrum beta-lactamase producing Klebsiella pneumoniae 14-19 after 18 to 24 hrs by two-fold serial dilution method; procedure, shortened: as §1
[10] = test system: Klebsiella pneumoniae; experiment: Antibacterial activity against Klebsiella pneumoniae 14-1 after 18 to 24 hrs by two-fold serial dilution method; procedure, shortened: as §1
[11] = test system: Klebsiella pneumoniae; experiment: Antibacterial activity against Klebsiella pneumoniae 14-2 after 18 to 24 hrs by two-fold serial dilution method; procedure, shortened: as §1
[12] = test system: Klebsiella pneumoniae; experiment: Antibacterial activity against Klebsiella pneumoniae 14-3 after 18 to 24 hrs by two-fold serial dilution method; procedure, shortened: as §1
[13] = test system: Klebsiella pneumoniae; experiment: Antibacterial activity against Klebsiella pneumoniae 14-4 after 18 to 24 hrs by two-fold serial dilution method; procedure, shortened: as §1
[14] = test system: Pseudomonas aeruginosa; experiment: Antibacterial activity against Pseudomonas aeruginosa ATCC 27853 after 18 to 24 hrs by two-fold serial dilution method; procedure, shortened: as §1
[15] = test system: Pseudomonas aeruginosa; experiment: Antibacterial activity against Pseudomonas aeruginosa 14-9 after 18 to 24 hrs by two-fold serial dilution method; procedure, shortened: as §1
[16] = test system: Pseudomonas aeruginosa; experiment: Antibacterial activity against Pseudomonas aeruginosa 14-14 after 18 to 24 hrs by two-fold serial dilution method; procedure, shortened: as §1
[17] = test system: Pseudomonas aeruginosa; experiment: Antibacterial activity against Pseudomonas aeruginosa 14-15 after 18 to 24 hrs by two-fold serial dilution method; procedure, shortened: as §1
[18] = test system: Pseudomonas aeruginosa; experiment: Antibacterial activity against Pseudomonas aeruginosa 14-16 after 18 to 24 hrs by two-fold serial dilution method; procedure, shortened: as §1
[19] = test system: Staphylococcus aureus; experiment: Antibacterial activity against Staphylococcus aureus CMCC 26003 after 18 to 24 hrs by two-fold serial dilution method; procedure, shortened: as §1
[20] = test system: Staphylococcus aureus; experiment: Antibacterial activity against methicillin-sensitive Staphylococcus aureus 14-1 after 18 to 24 hrs by two-fold serial dilution method; procedure, shortened: as §1
[21] = test system: Staphylococcus aureus; experiment: Antibacterial activity against methicillin-sensitive Staphylococcus aureus 14-3 after 18 to 24 hrs by two-fold serial dilution method; procedure, shortened: as §1
[22] = test system: Staphylococcus aureus; experiment: Antibacterial activity against methicillin-sensitive Staphylococcus aureus 14-4 after 18 to 24 hrs by two-fold serial dilution method; procedure, shortened: as §1
[23] = test system: Staphylococcus aureus; experiment: Antibacterial activity against methicillin-resistant Staphylococcus aureus 14-4 after 18 to 24 hrs by two-fold serial dilution method
Procedure, shortened: (§2)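 Agar media, standard twofold serial dilution. MIC is the lowest concentration giving complete inhibition of bacterial growth after incubation at 35 °C for 18–24 h. Ciprofloxacin and levofloxacin were run as comparators.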

[24] = test system: Staphylococcus aureus; experiment: Antibacterial activity against methicillin-resistant Staphylococcus aureus 14-5 after 18 to 24 hrs by two-fold serial dilution method; procedure, shortened: as §2
[25] = test system: Staphylococcus epidermidis; experiment: Antibacterial activity against methicillin-sensitive Staphylococcus epidermidis 14-2 after 18 to 24 hrs by two-fold serial dilution method; procedure, shortened: as §1
[26] = test system: Staphylococcus epidermidis; experiment: Antibacterial activity against methicillin-resistant Staphylococcus epidermidis 14-21 after 18 to 24 hrs by two-fold serial dilution method; procedure, shortened: as §2
[27] = test system: Staphylococcus epidermidis; experiment: Antibacterial activity against methicillin-resistant Staphylococcus epidermidis 14-22 after 18 to 24 hrs by two-fold serial dilution method; procedure, shortened: as §2
[28] = test system: Staphylococcus epidermidis; experiment: Antibacterial activity against methicillin-resistant Staphylococcus epidermidis 14-37 after 18 to 24 hrs by two-fold serial dilution method; procedure, shortened: as §2
[29] = test system: Staphylococcus epidermidis; experiment: Antibacterial activity against methicillin-resistant Staphylococcus epidermidis 14-39 after 18 to 24 hrs by two-fold serial dilution method; procedure, shortened: as §2
[30] = test system: Streptococcus pneumoniae; experiment: Antibacterial activity against methicillin-resistant Streptococcus pneumoniae ATCC 19615 after 18 to 24 hrs by two-fold serial dilution method; procedure, shortened: as §2
[31] = test system: Enterococcus faecium; experiment: Antibacterial activity against Enterococcus faecium 14-2 after 18 to 24 hrs by two-fold serial dilution method; procedure, shortened: as §1
[32] = test system: Enterococcus faecium; experiment: Antibacterial activity against Enterococcus faecium 14-5 after 18 to 24 hrs by two-fold serial dilution method; procedure, shortened: as §1
[33] = test system: Enterococcus faecium; experiment: Antibacterial activity against Enterococcus faecium 14-6 after 18 to 24 hrs by two-fold serial dilution method; procedure, shortened: as §1
[34] = test system: Enterococcus faecalis; experiment: Antibacterial activity against Enterococcus faecalis 14-1 after 18 to 24 hrs by two-fold serial dilution method; procedure, shortened: as §1
[35] = test system: Enterococcus faecalis; experiment: Antibacterial activity against Enterococcus faecalis 14-2 after 18 to 24 hrs by two-fold serial dilution method; procedure, shortened: as §1

SMILES: CO/N=C1/CN(c2nc3c(cc2F)c(=O)c(C(=O)O)cn3[C@@H]2C[C@@H]2F)CC1(C)CNC1CC1 (stereo not given in full)
- MIC90 [1]: 0.45 µg/mL (≈ 0.975 µM)
- MIC [2]: 1 µg/mL (≈ 2.17 µM)
- MIC [3]: 16 µg/mL (≈ 34.7 µM)
- MIC [4]: > 128 µg/mL
- MIC [5]: > 128 µg/mL
- MIC [6]: > 128 µg/mL
- MIC [7]: 64 µg/mL (≈ 139 µM)
- MIC [8]: 64 µg/mL (≈ 139 µM)
- MIC [9]: 32 µg/mL (≈ 69.3 µM)
- MIC [10]: 32 µg/mL (≈ 69.3 µM)
- MIC [11]: 64 µg/mL (≈ 139 µM)
- MIC [12]: 128 µg/mL (≈ 277 µM)
- MIC [13]: > 128 µg/mL
- MIC [14]: 16 µg/mL (≈ 34.7 µM)
- MIC [15]: 16 µg/mL (≈ 34.7 µM)
- MIC [16]: 64 µg/mL (≈ 139 µM)
- MIC [17]: 64 µg/mL (≈ 139 µM)
- MIC [18]: 32 µg/mL (≈ 69.3 µM)
- MIC [19]: < 0.008 µg/mL
- MIC [20]: 1 µg/mL (≈ 2.17 µM)
- MIC [21]: 1 µg/mL (≈ 2.17 µM)
- MIC [22]: 2 µg/mL (≈ 4.33 µM)
- MIC [23]: 4 µg/mL (≈ 8.67 µM)
- MIC [24]: 2 µg/mL (≈ 4.33 µM)
- MIC [25]: 16 µg/mL (≈ 34.7 µM)
- MIC [26]: 4 µg/mL (≈ 8.67 µM)
- MIC [27]: 4 µg/mL (≈ 8.67 µM)
- MIC [28]: 2 µg/mL (≈ 4.33 µM)
- MIC [29]: 4 µg/mL (≈ 8.67 µM)
- MIC [30]: 0.5 µg/mL (≈ 1.08 µM)
- MIC [31]: 4 µg/mL (≈ 8.67 µM)
- MIC [32]: 4 µg/mL (≈ 8.67 µM)
- MIC [33]: 2 µg/mL (≈ 4.33 µM)
- MIC [34]: 16 µg/mL (≈ 34.7 µM)
- MIC [35]: 1 µg/mL (≈ 2.17 µM)

SMILES: CCO/N=C1/CN(c2nc3c(cc2F)c(=O)c(C(=O)O)cn3[C@@H]2C[C@@H]2F)CC1CNC1CC1 (stereo not given in full)
- MIC90 [1]: 0.72 µg/mL (≈ 1.56 µM)
- MIC [2]: 0.03 µg/mL (≈ 0.065 µM)
- MIC [3]: 16 µg/mL (≈ 34.7 µM)
- MIC [4]: 128 µg/mL (≈ 277 µM)
- MIC [5]: 128 µg/mL (≈ 277 µM)
- MIC [6]: > 128 µg/mL
- MIC [7]: 32 µg/mL (≈ 69.3 µM)
- MIC [8]: 32 µg/mL (≈ 69.3 µM)
- MIC [9]: 64 µg/mL (≈ 139 µM)
- MIC [10]: 32 µg/mL (≈ 69.3 µM)
- MIC [11]: 32 µg/mL (≈ 69.3 µM)
- MIC [12]: 128 µg/mL (≈ 277 µM)
- MIC [13]: 128 µg/mL (≈ 277 µM)
- MIC [14]: 16 µg/mL (≈ 34.7 µM)
- MIC [15]: 8 µg/mL (≈ 17.3 µM)
- MIC [16]: 32 µg/mL (≈ 69.3 µM)
- MIC [17]: 32 µg/mL (≈ 69.3 µM)
- MIC [18]: 32 µg/mL (≈ 69.3 µM)
- MIC [19]: < 0.008 µg/mL
- MIC [20]: 4 µg/mL (≈ 8.67 µM)
- MIC [21]: 4 µg/mL (≈ 8.67 µM)
- MIC [22]: 8 µg/mL (≈ 17.3 µM)
- MIC [23]: 16 µg/mL (≈ 34.7 µM)
- MIC [24]: 8 µg/mL (≈ 17.3 µM)
- MIC [25]: 64 µg/mL (≈ 139 µM)
- MIC [26]: 16 µg/mL (≈ 34.7 µM)
- MIC [27]: 8 µg/mL (≈ 17.3 µM)
- MIC [28]: 16 µg/mL (≈ 34.7 µM)
- MIC [29]: 32 µg/mL (≈ 69.3 µM)
- MIC [30]: 1 µg/mL (≈ 2.17 µM)
- MIC [31]: 4 µg/mL (≈ 8.67 µM)
- MIC [32]: 16 µg/mL (≈ 34.7 µM)
- MIC [33]: 32 µg/mL (≈ 69.3 µM)
- MIC [34]: 32 µg/mL (≈ 69.3 µM)
- MIC [35]: 0.125 µg/mL (≈ 0.271 µM)

Source: ChEMBL document CHEMBL3734675, “Synthesis, antimycobacterial and antibacterial activity of fluoroquinolone derivatives containing an 3-alkoxyimino-4-(cyclopropylanimo)methylpyrrolidine moiety” (2015)
